# SENP1 FRET inh: SENP1 (human) catalytic domain inhibition; actives 0.21% (n = 360,000); Q9P0U3; recombinant SENP1 catalytic domain, CyPet-SUMO1-YPet FRET cleavage; inhibition, % at 10 µM; AID 624204;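 active = inhibition at least 30% at 10 µM, raw YFP signal under a set limit, fluorescence ratio 0.5 to 1.5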;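 also: 0% = enzyme with DMSO and 100% = no enzyme wells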
#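 material = recombinant human SENP1 catalytic domain, His6-tagged | quantity = 20 pM enzyme | reagent = 25 nM SUMO1 FRET substrate | compound dosing = 10 µM single point, 0.5% DMSO | timing = 50 min enzyme reaction, room temperature, light-protected | detection = FRET, CFP and YFP emission | control set = no-enzyme low, enzyme-DMSO high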
# SENP8 block-1: blocks the human protease SENP8. Q96LD8. purified SENP8, Z-RLRGG-aminoluciferin cleavage, luminescence. inhibition, % at 10 µM. actives 1.2% (n = 330,000). AID 2540; in the data active = inhibition above about 50%
# SENP6 block: inhibitors of human SENP6 protease; inhibition, % at 10 µM; AID 2599; Recombinant SENP6 catalytic domain, aminoluciferin luminescence; Q9GZR1; actives 1.8% (n = 330,000);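 active = inhibition above about 50% at the single tested dose, limit read from the data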;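 also: plate controls were DMSO wells with enzyme for no effect and DMSO wells lacking enzyme for full effect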
# Target sequence (Q9GZR1 628-1112 limits assumed): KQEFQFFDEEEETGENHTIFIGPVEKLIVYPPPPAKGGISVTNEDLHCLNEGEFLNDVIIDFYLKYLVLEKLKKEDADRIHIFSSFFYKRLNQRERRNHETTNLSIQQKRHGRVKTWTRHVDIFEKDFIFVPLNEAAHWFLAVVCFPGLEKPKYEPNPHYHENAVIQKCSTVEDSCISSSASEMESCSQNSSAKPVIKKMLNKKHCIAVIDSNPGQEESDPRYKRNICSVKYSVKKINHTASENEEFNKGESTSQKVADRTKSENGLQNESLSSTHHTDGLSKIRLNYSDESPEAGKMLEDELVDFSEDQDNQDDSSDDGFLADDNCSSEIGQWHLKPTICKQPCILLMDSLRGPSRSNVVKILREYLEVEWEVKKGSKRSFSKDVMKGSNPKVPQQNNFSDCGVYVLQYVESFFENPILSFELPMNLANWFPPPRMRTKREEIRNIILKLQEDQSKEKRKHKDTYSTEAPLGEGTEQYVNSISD
# SENP7 inh: inhibitors of human SENP7 protease | AID 434973 | recombinant SENP7, Z-RLRGG-aminoluciferin luminescence, 40 min | actives 1.5% (n = 330,000) | inhibition, % at 5 µM | Q9BQF6;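 active = inhibition above about 50% at the single test dose, limit read from the data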;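 also: plate controls were DMSO with enzyme for no effect and no enzyme buffer wells for full effect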
# SENP8 block-2: inhibitors of human SENP8 protease | recombinant SENP8, Nedd8 substrate fluorescence | inhibition, % at 20 µM | actives 0.64% (n = 360,000) | AID 602440; in the data active = inhibition mostly above about 40%, no sharp cut-off; inactive = mostly below about 27%
# SENP8 conf: confirmation of human SENP8 protease inhibitors; shares compounds with SENP7 inh; Recombinant SENP8, Z-RLRGG-aminoluciferin luminescence, 60 min; inhibition, % at 12.5 µM; actives 40% (n = 6,200); AID 488912;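 active = mean inhibition across replicates above about 50%, limit read from the data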
# SENP6 conf: human SENP6 inhibition, confirmed; recombinant SENP6, Z-RLRGG-aminoluciferin luminescence; actives 58% (n = 6,200); AID 488915; shares compounds with SENP7 inh; inhibition, % at 12.5 µM
# SENP7 confirm: human SENP7 inhibition, confirmed; AID 488917; actives 69% (n = 6,200); shares compounds with SENP7 inh; inhibition, % at 12.5 µM; recombinant SENP7, Z-RLRGG-aminoluciferin luminescence, 40 min
# Casp3 SENP sel: inhibits human caspase-3 in SENP selectivity test; purified caspase-3, Z-DEVD-aminoluciferin luminescence, 60 min; shares compounds with SENP7 inh; AID 488918; actives 60% (n = 6,200); inhibition, % at 12.5 µM;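 active = mean inhibition above about 50%, limit read from the data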;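 also: plate controls were enzyme with DMSO for no effect and wells without caspase-3 for full effect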
# Luc interf: interferes with luciferase luminescence in SENP counter-screen; shares compounds with SENP7 inh; Pre-incubated SENP8/Z-RLRGG-aminoluciferin, luciferase luminescence interference; inhibition, % at 12.5 µM; actives 39% (n = 6,200);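 active = mean inhibition above about 50% when retested at one dose, limit read from the data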;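 also: plate controls were DMSO wells with completed reaction for no effect and substrate without enzyme for full effect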
# * hit, by the source's call; · = not tested or not shown. Most compounds without a hit are left out; they make up all but 2.5% or so of the library.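 The calls were made as follows, unless noted: active = mean inhibition above about 50% in the one-dose retest (limit read from the data); inactive = the rest.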
SMILES,SENP1 FRET inh,SENP8 block-1,SENP6 block,SENP7 inh,SENP8 block-2,SENP8 conf,SENP6 conf,SENP7 confirm,Casp3 SENP sel,Luc interf
Clc1cccc(-c2nnc(-c3ccno3)o2)c1,1,-6,6,5,21,·,·,·,·,·
O=C(Nc1cccnc1)c1ccc(Cl)c(S(=O)(=O)N2CCCCC2)c1,-1,-4,-2,-11,7,·,·,·,·,·
COc1ccccc1OCCCOc1ccc(/C=C2\SC(=O)NC2=O)cc1OC,-25,41,61*,-7,-80,38,48,48,15,30
O=C(O)C(Cc1ccccc1)N1Cc2ccccc2C1=O (centres undefined),0,-2,-6,-6,19,·,·,·,·,·
c1ccc(CC2CCN(C3=Nc4cccc5cccc3c45)CC2)cc1,60,24,73*,16,-5,8,1,-4,-7,-7
Cc1ccc(-n2nc3cc(C)c(NC(=S)NC(=O)/C=C/c4ccco4)cc3n2)cc1,-17,10,33,-1,-162,·,·,·,·,·
COc1cccc(NC(=O)c2ccc3nc(C)sc3c2)c1,1,72*,91*,89*,16,80*,81*,95*,87*,84*
Cc1ccc(C(=O)O/N=C(\N)c2ccccn2)cc1C,5,93*,98*,98*,19,95*,95*,101*,96*,86*
NC(=O)c1c(NC(=O)c2cc3ccccc3o2)sc2c1CCC2,-36,25,60*,38,-438,14,17,67*,36,18
O=C(COC(=O)c1ccc(Br)o1)Nc1ccc(N2CCOCC2)cc1,1,-9,-3,-2,4,·,·,·,·,·
COc1ccc(NC(=O)COc2ccc3c(C)cc(=O)oc3c2)cc1S(=O)(=O)N1CCCCC1,-5,4,10,1,-420,·,·,·,·,·
c1ccc(Nc2nc(-c3cccs3)cs2)nc1,1,94*,92*,83*,-31,96*,97*,102*,88*,94*
O=C(CC1C=Cc2ccccc2N1C(=O)c1ccccc1)c1ccccc1 (centres undefined),3,-4,-5,-7,18,·,·,·,·,·
O=c1cc(N2CCCCCC2)[nH]c(=O)n1-c1ccc(Cl)cc1,0,3,-6,2,15,·,·,·,·,·
Cc1ccn(-c2ccc(NC(=O)c3cccs3)cc2)n1,0,74*,85*,80*,5,78*,76*,94*,88*,82*
Cc1nn(-c2cccc(C(F)(F)F)c2)c(Cl)c1/C=N/Nc1cccc(C(=O)O)c1,-2,·,·,·,5,·,·,·,·,·
Brc1ccc(/C=N/Nc2ccccn2)cc1,1,33,1,65*,24,-4,43,86*,40,1
CC(C)(C)c1ccc(C(=O)C2CCCN(C(=O)c3ccccn3)C2)cc1 (centres undefined),1,2,5,102*,5,-9,-7,-10,0,4
CC1CCN(C2=C(NS(=O)(=O)c3ccc(Cl)cc3)C(=O)c3ccccc3C2=O)CC1,1,5,63*,14,33,4,6,6,10,0
COc1cccc(N2CCN(Cc3nc4scc(-c5ccccc5)c4c(=O)[nH]3)CC2)c1,1,1,-3,8,-14,·,·,·,·,·
Cc1ccc(-c2csc(NC(=O)c3ccccc3F)c2C(=O)O)cc1,-1,80*,82*,39,-20,8,85*,93*,84*,59*
CC(C)(C)NC(=O)C1(C)CCC(=O)N1C1CC1 (centres undefined),-1,·,·,·,12,·,·,·,·,·
O=C(N/N=C/c1ccc([N+](=O)[O-])cc1)c1cc(C2CC2)[nH]n1,2,2,-3,-11,8,·,·,·,·,·
Cc1ccccc1NC(=O)CCN1CCc2ccccc2C1,-3,-6,4,-6,12,·,·,·,·,·
CC/C(=N\NC(=O)CCC(=O)NCc1ccccc1)c1ccc(O)cc1,2,0,13,3,0,·,·,·,·,·
SMILES,SENP1 FRET inh,SENP8 block-1,SENP6 block,SENP7 inh,SENP8 block-2,SENP8 conf,SENP6 conf,SENP7 confirm,Casp3 SENP sel,Luc interf
O=C(N/N=C/c1ccsc1)c1ccccn1,1,21,30,24,12,·,·,·,·,·
CCOC(=O)C1=C(COC(=O)c2ccc(OC)c(OC)c2OC)NC(=O)NC1C (centres undefined),0,-2,-7,8,8,·,·,·,·,·
Oc1ccc(-c2csc(Nc3ccccn3)n2)c(O)c1,4,42,71*,36,5,53*,68*,89*,16,82*
CC(=O)C1=NN(c2ccc(Cl)cc2)C(c2ccc3c(c2)OCO3)N(C(C)=O)N1C (centres undefined),3,-5,-17,-6,20,·,·,·,·,·
COc1ccc(NC(=O)C(NS(=O)(=O)c2ccc3c(c2)CCCN3C(C)=O)C(C)C)c(OC)c1 (centres undefined),1,1,-4,102*,29,-25,-10,1,-2,-5
O=C(O)c1ccc(NC2=Nc3cccc4cccc2c34)cc1,-41,·,·,·,-405,·,·,·,·,·
Cc1ccccc1-c1nc2sc3c(c2c(=O)n1N)CCCC3,-3,7,5,-5,-28,·,·,·,·,·
Cc1ccc(NC(=O)CNC(=O)CN2C(=O)c3ccccc3C2=O)cc1,1,·,·,·,4,·,·,·,·,·
O=C(Nc1cccc([N+](=O)[O-])c1)c1ccc2c(c1)OCCO2,1,63*,72*,75*,8,68*,70*,93*,72*,80*
Cc1ccccc1NC(=O)/C=C/c1cccs1,2,23,-6,63*,3,52*,51*,86*,80*,70*
O=C(NC1CCCCC1)C(Cc1ccccc1)N1C(=O)C2C3CCC(C3)C2C1=O (centres undefined),3,6,7,80*,3,7,5,-5,-5,-12
O=C(Nc1cccnc1)c1ccc2ccccc2c1O,-5,85*,94*,88*,-496,93*,92*,100*,93*,87*
Cc1c(Br)c([N+](=O)[O-])nn1CC(=O)Nc1ccc2nc3n(c(=O)c2c1)CCCC3,1,-5,-15,2,10,·,·,·,·,·
O=C(/C=C/c1cccc(O)c1)c1ccc(N2CCOCC2)cc1,-3,35,78*,74*,-18,-34,-23,-16,1,51*
Cc1nc(N/N=C\c2ccc3c(c2)OCO3)sc1C,-5,-1,50*,3,-68,37,44,75*,21,36
Nc1c(Br)cc2oc(-c3ccccc3)nc2c1Br,-2,-11,17,16,-75,·,·,·,·,·
